Measured values: ChEMBL document CHEMBL1127813, “Pseudopeptide inhibitors of Ras farnesyl-protein transferase” (J Med Chem, 1994)
Activity calls are given as the source filed them. The calls are words filed in the database; no cut-off is given here.

Assays:
[1] = biological target: Protein farnesyltransferase (Bos taurus, UniProt P29702+P49355); test: Inhibitory activity against Ras Farnesyl Protein transferase from bovine brain
In short: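 FPTase purified from bovine brain (about 1 nM) incubated with [³H]FPP, recombinant Harvey-Ras and varying inhibitor concentrations. Protein was acid-precipitated and Ras-bound label counted by scintillation. IC50 is the concentration halving label incorporation relative to the no-inhibitor control, given as mean ± SEM with the number of determinations.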

[2] = biological target: T1, Geranylgeranyl transferase type I (Bos taurus, UniProt P29702+Q5EAD5); test: Inhibitory activity against bovine type-1 geranylgeranyl transferase.; format: protein-complex assay
[3] = tested on: NIH3T3; test: The cytotoxic endpoint, the highest nontoxic concentration for cultured NIH3T3 cells; format: functional, cell-based; details: Mus musculus
In short: (§1)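 NIH3T3 fibroblasts exposed to compound for 48 h; viability read by MTT staining. Endpoint is the highest concentration tolerated without toxicity. Top concentration tested was 100 μM for most compounds; one lactone was dosed up to 1 mM.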

[4] = The binding affinity against Ras protein
[5] = biological target: T2, Protein farnesyltransferase (Mus musculus) (UniProt Q61239+Q8K2I1); test: Inhibition of v-ras posttranslational processing in NIH3T3 cells (No inhibition); format: cell-based
In short: (§2)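 NIH 3T3 cells expressing viral Ha-ras were metabolically labeled with [³⁵S]methionine while exposed to compound or solvent control. Cells were lysed after 24 h and Ras was immunoprecipitated to assess posttranslational processing. Scored as percent inhibition of processing; +++ means ≥90% inhibition. Lovastatin 15 μM was the reference.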

[6] = biological target: T1, Geranylgeranyl transferase type I; test: In vitro inhibition of bovine type-1 geranylgeranyl transferase; format: protein-complex assay
[7] = biological target: T2, Protein farnesyltransferase (Mus musculus); test: Inhibition of v-ras posttranslational processing in NIH3T3 cells at 100 uM; format: cell-based; in short: as §2
[8] = biological target: T2, Protein farnesyltransferase (Mus musculus); test: Inhibition of v-ras posttranslational processing in NIH3T3 cells at 10 uM; format: cell-based; in short: as §2
[9] = tested on: NIH3T3; test: Highest nontoxic concentration in NIH3T3 cells; format: functional, cell-based; details: Mus musculus; in short: as §1
[10] = biological target: T2, Protein farnesyltransferase (Mus musculus); test: Inhibition of v-ras posttranslational processing in NIH3T3 cells at 5 uM (No inhibition); format: cell-based; in short: as §2
[11] = biological target: T2, Protein farnesyltransferase (Mus musculus); test: Inhibition of v-ras posttranslational processing in NIH3T3 cells at 1 uM; format: cell-based; in short: as §2
[12] = biological target: T2, Protein farnesyltransferase (Mus musculus); test: Inhibition of v-ras posttranslational processing in NIH3T3 cells at 15 uM; format: cell-based; in short: as §2

SMILES	IC50 [1] [nM]	IC50 [2] [µM]	Concentration [3] [µM]	further results
CC[C@H](C)[C@H](NC[C@@H](NC[C@@H](N)CS)[C@@H](C)CC)C(=O)N[C@@H](CCO)C(=O)O	20	45	> 100	Ki [4]: 20 nM; inhibition [5]: inactive
CC[C@H](C)[C@H](NC(=O)[C@@H](NC(=O)[C@@H](N)CS)C(C)C)C(=O)N[C@@H](CCSC)C(=O)O	165	49		
CC[C@H](C)[C@H](NC(=O)[C@@H](NC[C@@H](N)CS)C(C)C)C(=O)N[C@@H](CCSC)C(=O)O	7	0.028		
CC[C@H](C)[C@H](NC(=O)[C@@H](NC[C@@H](N)CS)C(C)C)C(=O)N[C@@H](CC(C)C)C(=O)O	550			
CCC(C)[C@H](NCC(N)CS)C(=O)N[C@H](CN[C@@H](CCSC)C(=O)O)Cc1ccccc1 (stereo partly specified)	140			IC50 [6]: 1.1 µM
CC[C@H](C)[C@H](NC(=O)[C@@H](NC(=O)[C@@H](N)CS)[C@@H](C)CC)C(=O)N[C@@H](CCO)C(=O)O	330			
CCC(C)[C@@H](CN[C@@H](Cc1ccccc1)C(=O)N[C@@H](CCSC)C(=O)O)NCC(N)CS (stereo partly specified)	4.8		> 100	IC50 [6]: 5.75 µM; inhibition [7]: 30%
CC[C@@H](C)[C@H](NC[C@@H](NC[C@@H](N)CS)[C@H](C)CC)C(=O)N[C@H]1CCOC1=O			> 1000	inhibition [7]: > 90%
CCOC(=O)[C@H](CCSC)NC(=O)[C@H](Cc1ccccc1)NC(=O)[C@@H](NCC(N)CS)C(C)CC (stereo partly specified)			10	inhibition [8]: 10%
CC[C@H](C)[C@H](NC[C@@H](N)CS)C(=O)N[C@H](C(=O)N[C@@H](CCO)C(=O)O)[C@@H](C)CC	42	8	> 100	inhibition [5]: inactive
CC[C@H](C)[C@H](NCCCS)C(=O)N[C@@H](Cc1ccccc1)C(=O)N[C@@H](CCSC)C(=O)O	50	> 10		
CC[C@H](C)[C@H](NC(=O)[C@@H](NCCCS)C(C)C)C(=O)N[C@@H](CCSC)C(=O)O	29	2.2		
CCCCCCCCCCOC(=O)[C@H](CCSC)NC(=O)[C@H](Cc1ccccc1)NC(=O)[C@@H](NCC(N)CS)C(C)CC (stereo partly specified)				Concentration [9]: 2 µM
CCC(C)[C@@H](CN[C@@H](Cc1ccccc1)C(=O)N[C@@H](CCSC)C(=O)O)NCCCS (stereo partly specified)	400			IC50 [6]: > 10 µM
CCC(C)[C@H](NCC(N)CS)C(=O)N[C@@H](Cc1ccccc1)C(=O)N[C@@H](CCSC)C(=O)OCc1ccccc1 (stereo partly specified)				Concentration [9]: 5 µM; inhibition [10]: inactive
CC[C@H](C)[C@H](NC[C@@H](N)CS)C(=O)N[C@@H](Cc1ccccc1)C(=O)N[C@@H](CCSC)C(=O)O	18	0.31	> 100	inhibition [7]: 10%
CC[C@H](C)[C@H](NC[C@@H](N)CS)C(=O)N[C@H](C(=O)N[C@H]1CCOC1=O)[C@@H](C)CC			> 100	inhibition [7]: 30%
CC[C@H](C)[C@H](NC(=O)[C@@H](N)CS)C(=O)N[C@@H](Cc1ccccc1)C(=O)N[C@@H](CCSC)C(=O)O	27	300		
CCC(C)[C@@H](CN[C@@H](Cc1ccccc1)C(=O)N[C@@H](CCSC)C(=O)OC)NCC(N)CS (stereo partly specified)			1	inhibition [11]: 10%
CCC(C)[C@H](NC[C@@H](NC(=O)[C@@H](N)CS)C(C)CC)C(=O)N[C@@H](CCO)C(=O)O (stereo partly specified)	150			
CC[C@H](C)C(=O)O[C@H]1C[C@@H](C)C=C2C=C[C@H](C)[C@H](CC[C@@H]3C[C@@H](O)CC(=O)O3)[C@H]21				inhibition [12]: > 90%
